ChEMBL document CHEMBL1147976 (Eur J Med Chem, 2007)

Experiments:
Leishmania infantum [1] = assay: Antipromastigote activity against Leishmania infantum; type: functional, organism-based
How it was run: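 L. infantum MHOM/FR/78/LEM75 late log-phase promastigotes in phenol-red-free RPMI with 12% foetal calf serum and 10% Alamar Blue. Concentration range added to duplicate cultures, final DMSO below 5%. Incubated 48 h at 25 C. Alamar Blue reduction read by absorbance at 570 and 630 nm. IC50 = concentration giving 50% reduction of Alamar Blue versus control.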

[2] = Binding affinity to DNA by DNA-methyl green bioassay; design: species or system Homo sapiens
How it was run: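 Absorbance at 630 nm read at start and after 24 h dark at room temperature. Readings corrected for initial value, normalized to untreated complex. IC50 = 50% drop in DNA-related absorbance.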

Leishmania infantum [3] = assay: Antiamastigote activity against Leishmania infantum; type: functional, organism-based
THP-1 = assay: Cytotoxicity against human THP1 cells; type: cell-based
How it was run: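 Late log-phase human monocytes in RPMI with 10% Alamar Blue and 10% foetal calf serum. Concentration range in duplicate cultures, final DMSO below 5%. Incubated 72 h at 37 C, 5% CO2. Alamar Blue reduction measured as absorbance at 570 and 630 nm. IC50 based on reduction relative to control culture.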

[4] = Toxicity in human macrophages; type: cell-based; details: macrophage

SMILES | IC50 (Leishmania infantum [1]) | IC50 [2] | IC50 (Leishmania infantum [3]) | IC50 (THP-1) | Activity [4]
COc1cccc2c1C(=O)c1c(O)c3c(c(O)c1C2=O)C[C@@](O)(C(=O)CO)C[C@@H]3O[C@H]1C[C@H](N)[C@H](O)[C@H](C)O1 [DOXORUBICIN] |  | 1.38 µM |  |  | 
COc1ccc(C(=O)Nc2ccc3cc4ccc(NC(C)=O)cc4nc3c2)cc1OC | 203 µM | > 250 µM | 1.3 µM | 2.1 µM | 
CCC(=O)Nc1ccc2cc3ccc(NC(=O)CC)cc3nc2c1 | 160 µM | 171 µM | 7.7 µM | 23.2 µM | 
CCCC(=O)Nc1ccc2cc3ccc(NC(=O)CCC)cc3nc2c1 | 46.7 µM | 102 µM | 12.8 µM | 18.9 µM | 
CC(=O)Nc1ccc2cc3ccc(NC(=O)c4ccc(F)cc4)cc3nc2c1 | 133 µM | > 250 µM | 0.67 µM | 1.1 µM | 
CC(=O)Nc1ccc2cc3ccc(NC(=O)c4ccccc4)cc3nc2c1 | 186 µM | > 250 µM |  | 5.4 µM | Toxic
CC(=O)Nc1ccc2cc3ccc(NC(C)=O)cc3nc2c1 | 342 µM | > 250 µM | 4.5 µM | 738 µM | 
CC(=O)Nc1ccc2cc3ccc(N)cc3nc2c1 | 90.8 µM | 59.1 µM |  | 4.7 µM | Toxic
COc1ccc(C(=O)Nc2ccc3cc4ccc(NC(C)=O)cc4nc3c2)cc1 | 86.9 µM | > 250 µM |  | 1.76 µM | Toxic

Continued by falling IC50 (Leishmania infantum [1]), values first:

IC50 (Leishmania infantum [1]) | IC50 [2] | IC50 (Leishmania infantum [3]) | SMILES | IC50 (THP-1) | Activity [4]
16.1 µM | > 250 µM | 0.8 µM | COc1ccc(C(=O)Nc2ccc3cc4ccc(NC(=O)c5ccc(OC)c(OC)c5)cc4nc3c2)cc1OC | 26.8 µM | 
11.5 µM | > 250 µM | 2.9 µM | CC(=O)Nc1ccc2cc3ccc(NC(=O)c4ccc(Cl)cc4)cc3nc2c1 | 1.9 µM | 
4.8 µM | > 250 µM | 1.1 µM | COc1ccc(C(=O)Nc2ccc3cc4ccc(NC(=O)c5ccc(OC)cc5)cc4nc3c2)cc1 | 13.4 µM | 
4.31 µM | > 250 µM | 1.1 µM | O=C(Nc1ccc2cc3ccc(NC(=O)c4ccccc4)cc3nc2c1)c1ccccc1 | 110 µM | 
1.7 µM | > 250 µM | 0.03 µM | O=C(Nc1ccc2cc3ccc(NC(=O)c4ccc(F)cc4)cc3nc2c1)c1ccc(F)cc1 | 0.77 µM | 
1.3 µM | > 250 µM | 0.12 µM | Nc1ccc2cc3ccc(N)cc3nc2c1 [PROFLAVINE] | 2.21 µM | 
0.38 µM |  | 0.14 µM | C[C@@H]1[C@H](O)[C@@H](C)/C=C/C=C/C=C/C=C/C=C/C=C/C=C/[C@H](O[C@@H]2O[C@H](C)[C@@H](O)[C@H](N)[C@@H]2O)C[C@@H]2O[C@](O)(C[C@@H](O)C[C@@H](O)[C@H](O)CC[C@@H](O)C[C@@H](O)CC(=O)O[C@H]1C)C[C@H](O)[C@H]2C(=O)O [AMPHOTERICIN B] | 154 µM | 
0.11 µM | > 250 µM | 0.2 µM | O=C(Nc1ccc2cc3ccc(NC(=O)c4ccc(Cl)cc4)cc3nc2c1)c1ccc(Cl)cc1 | 2.49 µM | 
